The values that follow come from ChEMBL document CHEMBL4513216, “Probing the Open Global Health Chemical Diversity Library for Multistage-Active Starting Points for Next-Generation Antimalarials” (ACS Infect Dis, 2020).

The nature of this data set: Toxicity liver stage against HepG2, at 10uM. The conditions noted are these: human, HepG2-A16-CD81EGFP cells; read-out: INHIBITION
Also on record: test concentration 10 uM, cell line HepG2-A16-CD81EGFP. In kind it is cell-based. The method in brief: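 Uninfected HepG2-A16-CD81EGFP cells, 3 × 10^3 per well, 1536-well, plated on prespotted compound at 10 μM final, parasite-free screening media added to match infected plates; puromycin 10 μM positive, DMSO 0.5% negative; run in parallel with 48 h PbLuc assay at 37 °C, 5% CO2; viability by CellTiter-Glo luminescence, normalized to controls.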
Take `CNC(=O)CN1CCC(NC(=O)C(C)Oc2ccccc2C#N)CC1` (stereo unspecified): the cytotoxicity at 10 µM is 1.97%. The result for `O=C(NC[C@H]1OC[C@@H](NC2CCOCC2)[C@@H]1O)C1CCCC1` reads -1%; that for `COCCOc1ccnc(-c2noc([C@@H]3CCCN3CC3CC3)n2)c1`, -4.55%. The result for `CCOC(=O)Cc1csc(NC(=O)c2ccc(=O)[nH]n2)n1` reads -1.23%; that for `O=C(Cc1ccccc1)N1CC(=O)N(Cc2ccco2)CC(O)C1` (stereo unspecified), -4.05%. The result for `Cc1cnc2n(c1=O)C(CC(=O)NCc1ccc(F)cc1)CS2` (stereo unspecified) reads 6.47%. Consider `COCCN1CCCC12CCCN(c1ncccn1)C2` (stereo unspecified), for which the cytotoxicity at 10 µM is -6.9%. As for `CS(=O)(=O)N[C@@H]1COC[C@@H]2CN(Cc3ccco3)C[C@@H]21`, the cytotoxicity at 10 µM was -1.43%. Turning to `CC(C)CNC(=O)c1ccc2c(c1)nc1n2CCN(Cc2ccco2)C1`, the cytotoxicity at 10 µM was -3.78%.

Consider `CC(=O)N1CCN(C(=O)Cn2ccc3c(Cl)cccc32)CC1`, for which the cytotoxicity at 10 µM is -0.643%.

For `O=C(O)CSC1CCc2ccccc2NC1=O` (stereo unspecified), the cytotoxicity at 10 µM is 1.13%.

As to `Cc1nn(CCC(=O)N(C)Cc2c(Cl)cnn2C)cc1Br`, the cytotoxicity at 10 µM was determined as 1.29%. `CCn1c(NCc2ccccn2)nc2c(C)nn(C)c2c1=O`: the cytotoxicity at 10 µM came to 9.51%. To `CC(NC(=O)c1ccc(Cl)cc1)c1nnc(SCC(=O)O)n1C` (stereo unspecified) belongs -9.35%. The result for `CC(=O)N1CCCC(c2ccc(CO)c(-c3c(C)noc3C)n2)C1` (stereo unspecified) reads -4.09%. The result for `CC(=O)N1CCC(c2noc(C3CCC(=O)N3)n2)CC1` (stereo unspecified) reads 1.64%. On to `CC(C)c1cc(C(=O)N2CCCC(c3cc(=O)nc4n3CCC4)C2)no1` (stereo unspecified), for which the cytotoxicity at 10 µM is 0.983%. The result for `COc1ccc(C2CN(c3ncccn3)CCN2C(C)=O)cc1` (stereo unspecified) reads 5.27%; that for `Cc1cccc(C)c1Nc1noc2c1CN(C(=O)c1c[nH]nc1C)CC2`, 6.22%.

On to `CCSCc1nc(O)c2nnn(C3CCN(Cc4ccoc4)CC3)c2n1`, for which the cytotoxicity at 10 µM is 4.71%. As to `Cc1ccnc(NC(=O)c2cncc(C3CCNCC3)n2)c1`, the cytotoxicity at 10 µM is -9.48%.

As for `Fc1ccc(CN2CCC(c3noc(-c4cnccn4)n3)CC2)cc1F`, the cytotoxicity at 10 µM came out at 2.35%. `CC1Cc2ccccc2N1C(=O)Cn1nc(-c2cccs2)cc(N)c1=O` (stereo unspecified): the cytotoxicity at 10 µM is -10.6%. For `Cc1cc(-c2cnc(C)nc2CN(C)C(=O)c2ccccn2)on1`, the cytotoxicity at 10 µM stood at 7.95%. In the case of `CC(=O)N[C@@H]1C[C@H](c2ccc(OCCO)cc2)OC2(CCOCC2)C1`, the cytotoxicity at 10 µM is -21.2%.

On to `Cc1cc(CCC(N)=O)cc(C2CCCN2Cc2ccccn2)n1` (stereo unspecified), for which the cytotoxicity at 10 µM was -16.7%. For the compound `Cc1nc(C2CCCN2C(=O)CCc2ccccc2)ncc1C(N)=O` (stereo unspecified), the cytotoxicity at 10 µM is -19.5%. The result for `Nc1nc2nc(C3CCCN(C(=O)c4cncs4)C3)ccc2s1` (stereo unspecified) reads -19.1%; that for `Cn1c(CO)cnc1SC(C(N)=O)c1ccccc1` (stereo unspecified), -48.8%. The result for `CC(CN1CCOC1=O)NC(=O)c1ccccc1Oc1ccccc1` (stereo unspecified) reads 1.2%; that for `Cc1nn2cccnc2c1C(=O)NCc1ccccc1OCC1CC1`, -48.4%. To `NC(=O)C1CCN(C(=O)NC2CCc3cc(Cl)ccc32)CC1` (stereo unspecified) belongs 1.67%; to `CCc1ccc(C(COC)NC(=O)c2ccc(NC(C)=O)cc2)o1` (stereo unspecified), -3.91%. Consider `COCc1nccc(C2CCCN(Cc3ccc(C#N)cc3)C2)n1` (stereo unspecified), for which the cytotoxicity at 10 µM is 6.45%.

As for `CCS(=O)(=O)N(C)C1CCN(C(=O)c2cc(C)cc(C)c2)CC1`, the cytotoxicity at 10 µM is 11.5%. Regarding `COC(=O)CCNC(=O)c1cnc(Cc2ccc(F)cc2)s1`, the cytotoxicity at 10 µM was -5.87%. The result for `Cc1noc(C)c1CN(C)C(=O)Nc1cnn(CC2CCCO2)c1` (stereo unspecified) reads -2.77%; that for `CC(O)CN1CCN(C(=O)CN(C)c2ccc(C#N)cn2)CC1` (stereo unspecified), -0.785%; that for `COCCCNC(=O)c1ccccc1S(C)(=O)=O`, -2.83%. Take `NC(=O)CN1CCN(c2ccnc3c(F)ccc(F)c23)CC1`: the cytotoxicity at 10 µM is 0.315%.

For the compound `CCn1cc(S(=O)(=O)N2CCCSc3ccccc32)cn1`, the cytotoxicity at 10 µM was determined as 9.25%. Consider `COCC(C)NC(=O)CN1CCC(C)CC1` (stereo unspecified), for which the cytotoxicity at 10 µM is -9.32%. The result for `O=S(=O)(NCc1ccc(S(=O)(=O)N2CCCC2)s1)c1ccc(F)cc1Cl` reads -39.9%. For `CC(CCNC(=O)N(C)CC1CCOCC1)N1CCCCC1` (stereo unspecified), the cytotoxicity at 10 µM stood at 8.63%.

As for `CC(=O)NCC(=O)N1Cc2nccn2CC(CN2CCCC2=O)C1` (stereo unspecified), the cytotoxicity at 10 µM is -76.9%. Regarding `CN1CCN(Cc2ccsc2)Cc2cccnc21`, the cytotoxicity at 10 µM was -77.9%. Turning to `O=C(Cc1cccnc1)N1CCCC2(CCN(CC3CCOCC3)C2)C1` (stereo unspecified), the cytotoxicity at 10 µM came out at 2%. As to `CCc1nccc(CN2CCC(CNC(=O)Nc3ccccc3)C2)n1` (stereo unspecified), the cytotoxicity at 10 µM amounted to 9.99%. To `COCc1ncc(CN2CCC3(CCNCC3)CC2)cn1` belongs -139%; to `CCCc1nc(C)cc(NCc2ccc(S(N)(=O)=O)cc2)n1`, 10.3%. On to `Cc1csc2c(=O)n(CCSc3cnn[nH]3)cnc12`, for which the cytotoxicity at 10 µM was -3.61%. Turning to `CC(C)Cc1noc(CN(C)C[C@]2(O)CCCN3CCCC[C@@H]32)n1`, the cytotoxicity at 10 µM was -2.36%. To `O=C(c1cccc(S(=O)(=O)NCCCn2cccn2)c1)N1CCOCC1` belongs 5.78%; to `Cc1ccc(C(=O)N2CCC(c3nccn3C(C)C)CC2)c(=O)[nH]1`, 4.75%.

As to `NC(=O)NCCC(=O)N1CCC(c2cc(-c3ccccc3Cl)n[nH]2)CC1`, the cytotoxicity at 10 µM was -6.67%. As to `Cc1ccccc1CN(CCN(C)C)C(=O)c1ccc2nccn2c1`, the cytotoxicity at 10 µM was -2.36%. To `NCc1n[nH]c(=O)n1-c1cccc(Cl)c1Cl` belongs -0.994%; to `CC(C)c1ccc(CN2CCC(CNS(=O)(=O)C3CC3)C2)cc1` (stereo unspecified), -1.37%. In the case of `Cn1cccc1-c1cc(C(=O)N2CCCC2c2ccc(C(N)=O)s2)[nH]n1` (stereo unspecified), the cytotoxicity at 10 µM is -1.33%. Turning to `Clc1cccc2c3c([nH]c12)CCN(Cc1cc2n(n1)CCCNC2)C3`, the cytotoxicity at 10 µM is -17.1%.

As to `O=c1c2ccccc2ncn1Cc1cc(C2CC2)[nH]n1`, the cytotoxicity at 10 µM worked out at 3.8%. The result for `CC(C)n1cc(CN(Cc2ccc(F)cc2)CC2CCCO2)cn1` (stereo unspecified) reads -3.47%; that for `Cc1cnn(CCCN2C(=O)CCc3ccccc32)c1`, 1.39%. The result for `O=C(Cc1cccc(O)c1)N1CCC2(CC1)c1ccccc1CC2O` (stereo unspecified) reads 2.28%; that for `O=C1CCC2(CCN(Cc3cc(F)cc(F)c3)CC2)CN1CCO`, -11.6%.

In the case of `Cc1nccnc1CN1CCC2(CCCN(C3CCOCC3)C2=O)C1` (stereo unspecified), the cytotoxicity at 10 µM is -5.44%. Consider `Cc1nc(CN2CCCC(Cn3cc(CCO)nn3)C2)c[nH]1` (stereo unspecified), for which the cytotoxicity at 10 µM is -21.1%.

For `O=C(CCN1CCCC1=O)NCc1cccnc1Oc1ccccc1`, the cytotoxicity at 10 µM was -7.47%.

Turning to `CCOc1ccc(Cl)c(C(=O)NCCC(=O)Nc2ccccn2)n1`, the cytotoxicity at 10 µM was -3.13%. Turning to `Cc1noc(C2CCN(C(=O)CCCNc3ncccn3)CC2)n1`, the cytotoxicity at 10 µM was -6.69%. The result for `Cc1nc(-c2ccsc2)ccc1C(=O)NCCN1CCN(C)CC1` reads -11.2%; that for `CCc1noc(CNc2ccc(C(=O)N3CCCC(C)C3)cc2C)n1` (stereo unspecified), -10.8%; that for `CN(CCCOc1ccccc1)C(=O)CN1CCc2cncnc2C1`, -2.06%. To `CCS(=O)(=O)c1ccccc1N1CCC(NC(=O)c2ccc[nH]2)CC1` belongs -8.26%. To `Cc1ccc2oc(C(=O)N3CCCC(n4nc(C)cc4C)C3)cc2n1` (stereo unspecified) belongs 1.25%; to `CC(O)CN1CCC(CNCc2ccccc2Br)CC1` (stereo unspecified), -13.2%.

Take `Cc1ncc(CNC2CCCN(Cc3noc(C4CC4)n3)C2)s1` (stereo unspecified): the cytotoxicity at 10 µM is -7.7%. As to `c1ccc(Cn2ccnc2CN2CCCC2c2noc(C3CC3)n2)cc1` (stereo unspecified), the cytotoxicity at 10 µM was -0.818%. To `CNc1snc(C)c1C(=O)N1CCCC(n2ccnc2C(C)C)C1` (stereo unspecified) belongs 1.66%; to `O=C(CCc1cscn1)N1CCCC1c1noc(C2CC2)n1` (stereo unspecified), -10.9%. For the compound `O=C(COCC1CC1)N1CCCC(n2cncn2)C1` (stereo unspecified), the cytotoxicity at 10 µM is -3.54%.

`c1cc(CN2CCCn3cnc(COCC4CC4)c3C2)ccn1`: the cytotoxicity at 10 µM was 7.31%. The result for `Cn1ccc(C(=O)N2C[C@@H]3OCCN(c4ncccn4)[C@@H]3C2)n1` reads 5.7%; that for `O=C(C1CCOCC1)N1CCC2(CCN(Cc3nccs3)CC2)CC1`, -83.1%. The result for `C[C@@H]1CN(C(=O)C2CCOCC2)C[C@]12CCN(c1cccnc1)C2=O` reads 6.95%; that for `CN1CCOCC2(CCCN(C(=O)c3cnccn3)C2)C1` (stereo unspecified), -75.4%.

As to `O=C(c1nc2c(o1)CN(CC1CC1)C2)N1CCCC1`, the cytotoxicity at 10 µM is -163%. The result for `COCCNC(=O)[C@H]1C[C@@H]2CCN(c3nncs3)C[C@H]2O1` reads -2.12%; that for `Cc1noc(C)c1C(=O)N1C[C@@H]2COC[C@]2(COc2ccccn2)C1`, 2.47%. In the case of `O=C(c1ccccc1F)N1CCCn2c(CN3CCCCC3)nnc2C1`, the cytotoxicity at 10 µM was -71.5%. To `c1csc(CN2CCCC3(COCCN(c4cnccn4)C3)C2)c1` (stereo unspecified) belongs -68.7%. To `O=C(N[C@@H]1CN(Cc2ccccn2)[C@@H]2COC[C@@H]21)C1CCC1` belongs 8.67%; to `Cc1noc(C)c1CN1Cc2nccn2CC(CN2CCOCC2)C1` (stereo unspecified), -82%. The result for `CO[C@@H]1CC[C@H]2[C@H]1OCCN2Cc1ccccn1` reads 1.06%; that for `NC1CCC(CN2CCCn3nc(CNC(=O)C4CCC4)cc3C2)CC1` (stereo unspecified), 4.03%; that for `C1CC(CN2C[C@@H]3CC[C@H]2CN(Cc2noc(C4CCCC4)n2)C3)C1`, -15.6%.
